Source: article PMC7201918 (The Journal of Experimental Medicine, 2020)

Tests used:
[1] = system: GM-CSF (Csf2fl/fl:R26CreERT2 mice); assay: EAE with tamoxifen-induced GM-CSF deletion; format: in vivo, mouse; conditions: tamoxifen by oral gavage after EAE onset in Csf2fl/fl:R26CreERT2 mice; n = 12 mice
WT mouse BM neutrophils = assay: SOCS mRNA expression by real-time PCR in BM neutrophils; format: cell-based; conditions: purified mouse BM neutrophils, 100 ng/ml GM-CSF, later time points
[2] = system: human blood neutrophils and monocytes; assay: Immunoblotting of pSTAT5 and CIS in human blood neutrophils and monocytes; format: cell-based; conditions: GM-CSF stimulation
How it was run: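 Blood neutrophils and monocytes from healthy human donors were treated with GM-CSF. pSTAT5, CIS and β-actin were immunoblotted from RIPA lysates (protease and phosphatase inhibitors, BCA-normalized) run on 4–12% Bis-Tris gels and detected by chemiluminescence. One experiment representative of three.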

CIS−/− BM neutrophils = assay: Immunoblot of JAK-STAT/MAPK/Akt phosphorylation in WT or CIS−/− BM neutrophils; format: cell-based, mouse
How it was run: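 Ly6G-selected bone marrow neutrophils (≥95% pure) were primed with GM-CSF (100 ng/ml) for 3 h, washed, and held in cytokine-free medium for various times. Cells were lysed in RIPA buffer containing protease and phosphatase inhibitors, and loading was normalized by BCA assay. Lysates were separated on 4–12% Bis-Tris gels, transferred to PVDF, and detected by chemiluminescence. One of three independent experiments.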

[3] = system: CD131 (GM-CSFRβ) on BM neutrophils; assay: Flow-cytometric analysis of CD131; format: cell-based, mouse; conditions: CIS−/− compared with WT neutrophils from 50:50 chimeric mice; n = 4 mice
How it was run: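 Surface CD131 was measured by flow cytometry on bone marrow neutrophils from WT:CIS−/− (50:50) chimeric mice. Cells were analysed naive (t0) and after stimulation with recombinant G-CSF or GM-CSF (100 ng/ml). n = 4 mice pooled from two independent experiments.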

[4] = system: WT or CIS−/− BM neutrophils; format: cell-based, mouse; conditions: for cleaved caspase-3 induction upon cytokine withdrawal: G-CSF: WT and CIS−/− neutrophils, GM-CSF: CIS−/− relative to WT; for Mcl-1 expression: WT and CIS−/− neutrophils, G-CSF or GM-CSF preconditioning
How it was run: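 Purified bone marrow neutrophils were exposed to recombinant G-CSF or GM-CSF (100 ng/ml) for 3 h, then replenished with cytokine-free medium for the indicated times. RIPA lysates with protease and phosphatase inhibitors were BCA-normalized. They were resolved on 4–12% Bis-Tris gels, blotted to PVDF, and developed by HRP chemiluminescence.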

[5] = system: BM neutrophils from WT and CIS−/− mice; assay: CXCL2 and CCL3 secretion by BM neutrophils; format: cell-based, mouse; conditions: CIS−/− vs WT neutrophils, GM-CSF for 24 h; n = 3 mice
CCRL2 on BM neutrophils = assay: Flow-cytometric analysis of CCRL2 surface expression on BM neutrophils; format: cell-based, mouse; conditions: CIS−/− vs WT neutrophils; n = 3 mice
[6] = system: BM monocytes from WT and CIS−/− mice; assay: Differentiation of BM monocytes into CD11c+ GM-Macs; format: cell-based, mouse; conditions: CIS-deficient relative to WT monocytes; n = 4 mice
How it was run: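 Monocytes were purified from bone marrow by anti-CD115 magnetic positive selection (>95% purity). They were cultured with recombinant GM-CSF at 100 ng/ml in RPMI 1640 with antibiotics and 10% heat-inactivated FCS for the indicated times. The frequency of CD11c+ GM-Macs was determined by flow cytometry. n = 4 mice pooled from two independent experiments.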

[7] = system: BM monocytes from WT and CIS−/− mice; assay: Chemokine; format: cell-based, mouse; conditions: 8 h after GM-CSF stimulation, n = 3 mice
How it was run: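 Bone marrow monocytes from WT and CIS−/− mice were isolated by anti-CD115-biotin/anti-biotin microbead positive selection (>95% purity). They were stimulated with recombinant GM-CSF at 100 ng/ml for 8 h in RPMI 1640 with antibiotics and 10% heat-inactivated FCS. Ccl17 and Ccl22 mRNA was measured by real-time PCR, normalized to Gapdh. n = 3 mice, one experiment.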

[8] = system: WT and CIS−/− BM neutrophils; assay: RNASeq of BM neutrophils after GM-CSF stimulation; format: cell-based, mouse; conditions: GM-CSF 100 ng/ml
How it was run: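 Neutrophils were FACS-sorted from WT and CIS−/− bone marrow (PI– CD3– CD19– CD115– CD11b+ Ly6G+; 99–100% purity). They were left unstimulated or stimulated with recombinant GM-CSF at 100 ng/ml for 4 h and 24 h. RNA libraries underwent single-end 75 bp sequencing on a NextSeq 500 (~20 million reads per sample), and reads were quality-checked with fastqc.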

[9] = system: WT and CIS−/− BM eosinophils; assay: Generation of eosinophils from BM cells in IL-5; format: cell-based, mouse; conditions: IL-5 for 3 d, n = 3 mice
eosinophils = conditions: ref Burnham et al., 2013; Matsumoto et al., 1997; Yoshimura et al., 1995; cited from earlier work
IL-18 = conditions: cited from earlier work
synovial cell cultures = conditions: exogenous IL-18, synovial cell cultures; ref Gracie et al., 1999; cited from earlier work

CC/C(=C(\c1ccccc1)c1ccc(OCCN(C)C)cc1)c1ccccc1 [tamoxifen]
progression of EAE [1]: inhibited the progression of EAE

GM-CSF: recombinant GM-CSF (100 ng/ml)
persistence of SOCS mRNA induction (WT mouse BM neutrophils): only Cish mRNA levels were sustained at later time points
CIS induction and STAT5 phosphorylation [2]: CIS induction and STAT5 phosphorylation
STAT5 activation, later time points (CIS−/− BM neutrophils; CIS−/− vs WT neutrophils, 100 ng/ml GM-CSF, 2 h after stimulation): prolonged expression of STAT5 activation at later time points
JAK2-STAT5 activation after cytokine withdrawal (CIS−/− BM neutrophils; GM-CSF-primed (3 h) then washed CIS−/− neutrophils): Extended JAK2-STAT5 activation
STAT3 and Akt dephosphorylation after cytokine withdrawal (CIS−/− BM neutrophils; GM-CSF-primed (3 h) then washed, WT vs CIS−/− neutrophils): kinetics of STAT3 and Akt dephosphorylation were similar
p38 MAPK and SAPK/JNK activation after cytokine withdrawal (CIS−/− BM neutrophils; GM-CSF-primed then washed CIS−/− neutrophils): prolonged activation of p38 MAPK and SAPK/JNK
cell surface GM-CSFRβ expression after stimulation [3]: higher cell surface GM-CSFRβ expression
A1/Bfl-1 induction ([4]; BM neutrophils): selectively induced the pro-survival protein A1/Bfl-1
A1/Bfl-1 level upon cytokine withdrawal ([4]; CIS−/− neutrophils upon GM-CSF withdrawal): sustained for a longer period
cleaved caspase-3 induction upon cytokine withdrawal [4]: delayed induction of cleaved caspase-3
Mcl-1 expression [4]: no difference in the expression of prosurvival Mcl-1 protein
CXCL2 and CCL3 secretion [5]: secreted higher levels of CXCL2 and CCL3 chemokines
cell surface CCRL2 expression (CCRL2 on BM neutrophils): enhanced cell surface CCRL2 expression
differentiation into GM-Macs [6]: accelerated differentiation into GM-Macs
chemokine production by monocytes [7]: produced higher levels of chemokines
gene expression change, 24 h ([8]; CIS−/− neutrophils, 24 h): extensive transcriptional changes
gene expression change, 4 h ([8]; CIS−/− vs WT neutrophils, 4 h): little difference in gene expression

IL-5: cytokine signaling through the common β chain
eosinophil numbers [9]: greater numbers
Cish expression in eosinophils (eosinophils): can induce Cish expression

IL-18: IL-1 family member; exogenous IL-18
effect on CIA, exogenous IL-18 (IL-18; ref Gracie et al., 1999): prime CIA
secretion of GM-CSF (along with nitric oxide, TNF, and IFN-γ) (synovial cell cultures): promote the secretion of GM-CSF

B1: IL-18–binding protein: endogenous inhibitor of IL-18 (protein, UniProt O95998 31-194, looked up)
Interleukin-18-binding protein: TPVSQTTTAATASVRSTKDPCPSQPPVFPAAKQCPALEVTWPEVEVPLNGTLSLSCVACSRFPNFSILYWLGNGSFIEHLPGRLWEGSTSRERGSTGTQLCKALVLEQLTPALHSTNFSCVLVDPEQVVQRHVVLAQLWAGLRATLPPTQEALPSSHSSPQQQG
effect on CIA, IL-18 inhibition (IL-18; ref Plater-Zyberk et al., 2001): alleviation of CIA

B2: G-CSF: recombinant G-CSF (100 ng/ml) (protein, UniProt P09919 31-207, looked up)
Granulocyte …: TPLGPASSLPQSFLLKCLEQVRKIQGDGAALQEKLVSECATYKLCHPEELVLLGHSLGIPWAPLSSCPSQALQLAGCLSQLHSGLFLYQGLLQALEGISPELGPTLDTLQLDVADFATTIWQQMEELGMAPALQPTQGAMPAFASAFQRRAGGVLVASHLQSFLEVSYRVLRHLAQP
cell surface GM-CSFRβ expression after stimulation [3]: no such difference
cleaved caspase-3 induction upon cytokine withdrawal [4]: rapid induction of cleaved caspase-3
Mcl-1 expression [4]: no difference in the expression of prosurvival Mcl-1 protein
